Assay outcomes deposited in PubChem by several laboratories.
ABHD5 PLIN5 PPI: blocks binding of human ABHD5 to perilipin-5. inhibition, % at 4 µM. Split G. princeps luciferase complementation, luminescence, 4 h. Q00G26+Q8WTS1. hit rate 0.78% among 360,000. AID 602281;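 active = inhibition above the mean inhibition across every tested compound plus 3 SD, cut at about 22% in these data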
B2AR ag: agonists of human beta-2 adrenergic receptor inducing internalization; AID 504454; response, % (concentration not given with the values); Am2.2-beta2AR cells, FAP receptor internalization, flow cytometry; hit rate 0.43% among 340,000;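 active = response above a set limit, near 3 SD of response in nonfluorescent compounds, cut at about 42% in these data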
SENP1 FRET inh: inhibitors of human SENP1 SUMO protease catalytic domain. Q9P0U3. recombinant SENP1 catalytic domain, CyPet-SUMO1-YPet FRET cleavage. inhibition, % at 10 µM. hit rate 0.21% among 360,000;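 active = inhibition at least 30% at 10 µM, raw YFP signal under a set limit, fluorescence ratio 0.5 to 1.5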
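Assay system: hSENP1 catalytic domain, recombinant. Amount: SENP1 enzyme, 20 pM final. Schedule: 50 min reaction, RT, dark. Technique: FRET, CFP and YFP emission. Control set: no-enzyme wells low, DMSO-plus-enzyme wells high control.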
NadD inh: NadD (S. aureus) enzyme inhibition. purified NadD enzyme, colorimetric absorbance read-out. inhibition, % at 20 µM. AID 602399. hit rate 0.78% among 360,000; in the data active = inhibition above about 26%
GRK2 aptamer HTS: blocks RNA aptamer binding to human GRK2; hit rate 0.59% among 330,000; inhibition of aptamer binding, % at 10 µM; bead flow cytometry, FAM-aptamer displacement from GRK2;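 active = inhibition of aptamer binding above 40%, roughly 3 SD of noise, on plates passing a quality check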;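 also: median bead fluorescence of bound FAM aptamer so fluorescent compounds give negative values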
Target sequence (P25098 whole entry, looked up): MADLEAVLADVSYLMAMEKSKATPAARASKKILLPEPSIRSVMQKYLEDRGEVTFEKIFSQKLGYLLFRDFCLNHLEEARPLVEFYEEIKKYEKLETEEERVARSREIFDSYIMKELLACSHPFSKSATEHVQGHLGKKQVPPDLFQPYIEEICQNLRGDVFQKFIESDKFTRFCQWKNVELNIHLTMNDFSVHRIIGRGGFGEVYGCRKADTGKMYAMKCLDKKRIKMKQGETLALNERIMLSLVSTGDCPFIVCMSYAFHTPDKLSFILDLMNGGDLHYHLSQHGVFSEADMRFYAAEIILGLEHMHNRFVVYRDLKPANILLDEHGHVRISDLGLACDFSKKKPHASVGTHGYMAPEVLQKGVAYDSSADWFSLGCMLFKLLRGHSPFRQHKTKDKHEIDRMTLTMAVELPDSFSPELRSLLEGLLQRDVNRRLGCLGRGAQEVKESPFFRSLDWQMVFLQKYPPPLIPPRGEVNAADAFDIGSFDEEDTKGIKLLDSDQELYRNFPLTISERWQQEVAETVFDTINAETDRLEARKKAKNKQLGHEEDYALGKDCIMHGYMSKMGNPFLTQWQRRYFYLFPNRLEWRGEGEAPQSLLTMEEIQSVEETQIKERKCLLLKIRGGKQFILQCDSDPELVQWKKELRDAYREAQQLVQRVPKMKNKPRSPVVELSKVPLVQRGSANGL
NadD inh conf: confirmation of Staphylococcus aureus NadD inhibitors; inhibition, % at 20 µM; shares compounds with NadD inh; hit rate 13% among 2,000; AID 624309; purified S. aureus NadD, colorimetric enzyme assay; in the data active = inhibition mostly above about 42%, no sharp cut-off; inactive = mostly below about 42%
Of the large screens only hits and unclear results are named; the others gave an inactive call (follow-up assays come after a bar, where shown). Sampled rows, rich in hits. Any-hit rate of the full collection: about 2.5%.

CCN(CC)C(=O)CSc1nnc(SC(C)C(=O)NC2CC2)s1 (stereo not drawn)	none
CCOC(=O)/C(C#N)=C\c1ccc(O)c(OC)c1	none
C[C@@H]1CN([C@@H](C)CO)C(=O)Cc2cc(NC(=O)Nc3cccc4ccccc34)ccc2O[C@@H]1CN(C)Cc1ccc(C(F)(F)F)cc1	NadD inh 31 | NadD inh conf inactive
COc1ccc(OC)c(S(=O)(=O)CC(=O)c2cc3ccc(OC)cc3oc2=O)c1	NadD inh 36 | NadD inh conf inactive
CC(C)CC1C(=O)N(Cc2cn(CCC3OCCO3)nn2)CCS(=O)(=O)N1Cc1ccc(-c2ccc(Cl)c(Cl)c2)cc1 (stereo not drawn)	none (no result: B2AR ag, GRK2 aptamer HTS)
COc1ccc(C(=O)Nc2nc3c(s2)Cc2cc(OC)ccc2-3)cc1	NadD inh 38 | NadD inh conf inactive
CC1(C)CC[C@]2(CO)CC[C@]3(C)C(=CCC4[C@@]5(C)CC[C@H](O)[C@@](C)(CO)C5CC[C@]43C)[C@@H]2C1 (stereo partly drawn)	none
O=C(C[C@H]1C=C[C@@H](NC(=O)Cc2cccnc2)[C@@H](CO)O1)NCc1ccc2c(c1)OCO2	none (no result: B2AR ag, NadD inh, GRK2 aptamer HTS)
Cc1ccc(N2NC(=O)/C(=C/c3ccc(-c4ccc(Cl)c(C(=O)O)c4)o3)C2=O)cc1	none
COc1ccc(-c2ccc3[nH]c4c(c3c2)CCN2C(=O)[C@@H]([C@H](C)O)[C@@H](N(C)C(=O)Nc3cc(Cl)cc(Cl)c3)C[C@@H]42)cc1	NadD inh 31 (no result: B2AR ag, GRK2 aptamer HTS) | NadD inh conf inactive
COc1ccccc1NC(=O)c1c(Nc2ccccc2C)sc(C(=O)Nc2cccc(Cl)c2)c1N	NadD inh 35 | NadD inh conf 47
COc1ccc(/C=N/NC(=O)Cc2csc(Nc3cccc(C(F)(F)F)c3)n2)c(OC)c1	NadD inh 33 | NadD inh conf inactive
CC(=O)Nc1cc(-c2cccc(C(=O)NCCO)c2)cn2c(-c3ccc(F)c(Cl)c3)cnc12	none (no result: B2AR ag, GRK2 aptamer HTS)
Cn1c(N)c(C(=O)COC(=O)c2cc(-c3ccccc3)nc3ccccc23)c(=O)n(Cc2ccccc2)c1=O	NadD inh 29 | NadD inh conf inactive
OC(CN1CCOCC1)(c1ccccc1)c1ccccn1 (stereo not drawn)	none
Cc1csc(NC(=O)CSc2nnc(NC(=O)COc3ccc(Cl)cc3)s2)n1	NadD inh 35 | NadD inh conf inactive
Cc1cc(C)c2nc(SCC(=O)Nc3ccc(S(=O)(=O)N4CCCC4)cc3)c(C)cc2c1	NadD inh 36 | NadD inh conf inactive
Cc1noc(C)c1S(=O)(=O)N1CCCC(C(=O)NCc2ccccc2Cl)C1 (stereo not drawn)	none
CN1CCN(c2ccc([N+](=O)[O-])cc2C(=O)c2ccccc2)CC1	none
CCn1c(CSc2ncccn2)nnc1SCC(=O)N1CCCCC1	none
COc1ccc2ccccc2c1/C=N/NC(=O)c1nnn(-c2nonc2N)c1C(C)C	NadD inh 33 | NadD inh conf 42
CCC(=O)N1C(=O)CCN(C(C)=O)c2ccccc21	NadD inh 36 | NadD inh conf inactive
Cc1ccc(CNS(=O)(=O)c2ccc(F)c(F)c2)n1C	none
CCCCCNC(=O)C(c1ccc(-c2ccccc2)cc1)n1c(=O)c(-c2ccccc2)nc2ccccc21 (stereo not drawn)	none (no result: B2AR ag, NadD inh, GRK2 aptamer HTS)
COc1ccc(C2=NO[C@@H]3C(=O)N(Cc4ccccc4)C(=O)[C@H]23)c(OC)c1	none
Cc1ccc(S(=O)(=O)N(C)C)cc1NC(=O)CSc1nc2ncc(Cl)cc2[nH]1	none (no result: GRK2 aptamer HTS)
O=C1C(Cl)=C(Nc2ccccc2O)C(=O)N1c1ccccc1	none
Cc1ccc(C)c(NC(=O)C(OC(=O)c2ccc(NC(=O)CC#N)cc2)c2ccccc2)c1 (stereo not drawn)	NadD inh 37 | NadD inh conf 53
CC(C)n1c(=O)c2ccccc2n1Cc1cn(C2CCCC2)nn1	none (no result: B2AR ag, GRK2 aptamer HTS)
O=C(COc1ncnc2scc(-c3ccc(F)cc3)c12)NCc1ccco1	none
O=C(O)c1cc(-c2ccc(Cl)cc2)n(-c2ccc(F)cc2)n1	none
O=C(CCc1nc(-c2ccccc2F)no1)Nc1cccnc1	NadD inh 66 | NadD inh conf inactive
Cc1onc(-c2c(Cl)cccc2Cl)c1C(=O)NC(=S)Nc1sc2c(c1C(N)=O)CCC(C)C2 (stereo not drawn)	NadD inh 31 | NadD inh conf inactive
C#CCOCCOCCOCCNc1nc(N2CCN(C(=O)CCCCCCCCCCNC(=O)[C@@H](CCSC)n3cc(CCO)nn3)CC2)nc(N2CCN(C(=O)CCCCCCCCCCNC(=O)[C@H](CCC(=O)O)n3cc(CCCCCN)nn3)CC2)n1	ABHD5 PLIN5 PPI 41, NadD inh 41 | NadD inh conf 48
O=C(NCc1ccccn1)c1cc(S(=O)(=O)N2CCCCC2)ccc1Cl	none
CCCSC1=N/C(=C\c2ccc3c(c2)OCO3)C(=O)S1	NadD inh 39.7 | NadD inh conf inactive
Cc1oc(-c2ccc(F)cc2)cc1-c1nn2c(-c3ccoc3C)nnc2s1	ABHD5 PLIN5 PPI 29.5, NadD inh 53.4 | NadD inh conf inactive
C[C@@H]1CN([C@H](C)CO)C(=O)c2cc(NC(=O)c3ccncc3)ccc2O[C@@H]1CN(C)C(=O)Nc1ccccc1	NadD inh 61 | NadD inh conf 47
S=c1[nH]nc(COc2ccc(Cl)cc2)n1C1CCCCC1	NadD inh 34.5 | NadD inh conf inactive
N#C/C(=C\c1cccc(Oc2ccc(C(F)(F)F)cc2[N+](=O)[O-])c1)c1nc2ccccc2[nH]1	NadD inh 38 | NadD inh conf inactive
NC(=O)CSc1oc(-c2ccco2)nc1S(=O)(=O)c1ccc(Br)cc1	none
Cc1ccc(C)c(NC(=O)C(OC(=O)c2ccc(CO)cc2)c2ccccc2)c1 (stereo not drawn)	none (no result: GRK2 aptamer HTS)
CN(CC(=O)Nc1ccc(N2CCOCC2)cc1)C(=O)CCNC(=O)c1ccccc1Cl	none
NS(=O)(=O)c1ccc(-c2ccc(C=C3C(=O)c4ccccc4C3=O)o2)cc1	none
NC(=S)N/N=C/c1ccc(-c2ccc(Cl)c(Cl)c2)o1	NadD inh 39 | NadD inh conf inactive
Cc1c([N+](=O)[O-])cc(N2C(=O)C=CC2=O)cc1[N+](=O)[O-]	NadD inh 42 (no result: GRK2 aptamer HTS) | NadD inh conf 57
COC(=O)c1ccc(NC(=O)C2CC(=O)OC2c2ccccc2)cc1 (stereo not drawn)	none
CN(CCC#N)C(=O)COC(=O)c1c2c(nc3ccccc13)/C(=C/c1ccco1)CC2	NadD inh 49.7 | NadD inh conf 57.8
CCOc1ccc(C2C(C#N)=C(N)N(c3sc4c(c3C#N)CCCC4)C3=C2C(=O)CCC3)cc1 (stereo not drawn)	NadD inh 55 | NadD inh conf inactive
COc1ccc(C2=NN(C(=O)COC(=O)c3ccc(NC(=O)CC#N)cc3)C(c3ccco3)C2)cc1 (stereo not drawn)	NadD inh 37.3 | NadD inh conf inactive
N#CCSc1nnc(-c2c[nH]c3ccccc23)o1	none
